Activity calls are given as the source filed them. The rule behind the calls is not given here.
Columns and labels:
CCRF-CEM [1] = assay: Antioxidant activity in human CCRF-CEM cells assessed as suppression of diethyl maleate-induced ROS generation at 0.025 to 2.5 uM preincubated for 18 hrs prior to diethyl maleate-challenge measured after 1 hr by FACS flow cytometric analysis in presence of DCFH-DA; type: functional, cell-based
Summary of the method: (§1)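 Lymphocytes (Coriell, RPMI with 15% FBS) or CCRF-CEM cells (RPMI with 10% FBS), 2.5 × 10⁵ cells/mL, exposed to compounds for 18 h at 37 °C, then 5 mM diethyl maleate for 1 h. Cells washed in PBS, loaded with 10 µM DCFH-DA in PBS/10 mM glucose for 25 min at 37 °C in the dark. DCF read by flow cytometry (488 nm excitation, 530 nm emission). Mean ± S.E.M., three experiments in duplicate.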

Bos taurus [2] = species on record: Bos taurus; assay: Inhibition of NADH oxidase activity of bovine heart mitochondrial […] at 1 uM after 5 mins by spectrophotometric analysis relative to control; values are per cent of control
Homo sapiens [3] = species on record: Homo sapiens; assay: Effect on total ATP level in CoQ10-deficient human GM17932 cells after 48 hrs by bioluminescence assay; type: functional
Summary of the method: (§2)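 Lymphocytes were adapted to glucose-free RPMI with 25 mM galactose for at least one week. Cells at 2 × 10⁵ cells/mL were given compound at final 5, 10 or 25 µM for 48 h at 37 °C, 5% CO₂. Total intracellular ATP was measured by luciferase bioluminescence kit and expressed as % of untreated control.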

Homo sapiens [4] = species on record: Homo sapiens; assay: Cytoprotective activity against diethyl maleate-induced oxidative stress in Alzheimer's disease patient AG06849 cells assessed as cell viability at 2.5 uM preincubated for 15 hrs prior to diethyl maleate-challenge measured after 6 hrs by hemocytometer-based assay; type: functional
Summary of the method: (§3)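 Cells seeded at 5 × 10⁵ cells/mL, preincubated with 0.5 or 2.5 µM compound at 37 °C, 5% CO₂, then given 5 mM diethyl maleate for 6 h. Viable cells counted by trypan blue exclusion on a hemocytometer. Viability expressed as % of untreated control. Three independent experiments in triplicate, mean ± S.E.M.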

[5] = Effect on total ATP level in Leber's optic atrophy disease patient GM10744 cells at 10 uM after 48 hrs by bioluminescence assay relative to control; type: functional, Homo sapiens; summary of the method: as §2
[6] = Effect on total ATP level in Leber's optic atrophy disease patient GM10744 cells at 5 uM after 48 hrs by bioluminescence assay relative to control; type: functional, Homo sapiens; summary of the method: as §2
[7] = Effect on total ATP level in CoQ10-deficient human GM17932 cells at 25 uM after 48 hrs by bioluminescence assay relative to control; type: functional; summary of the method: as §2
Homo sapiens [8] = species on record: Homo sapiens; assay: Cytoprotective activity against diethyl maleate-induced oxidative stress in Parkinson's disease patient GM15010 cells assessed as cell viability at 2.5 uM preincubated for 15 hrs prior to diethyl maleate-challenge measured after 6 hrs by hemocytometer-based assay; type: functional; summary of the method: as §3
GM15850 [9] = assay: Cytoprotective activity against diethyl maleate-induced oxidative stress in Friedreich's ataxia disease patient GM15850 cells assessed as cell viability at 0.5 uM preincubated for 15 hrs prior to diethyl maleate-challenge measured after 6 hrs by hemocytometer-based assay; type: functional; settings: Homo sapiens; summary of the method: as §3
Homo sapiens [10] = species on record: Homo sapiens; assay: Antioxidant activity in Leber's optic atrophy disease patient GM10744 cells assessed as suppression of diethyl maleate-induced ROS generation at 0.025 to 2.5 uM preincubated for 18 hrs prior to diethyl maleate-challenge measured after 1 hr by FACS flow cytometric analysis in presence of DCFH-DA; type: functional; summary of the method: as §1
GM15850 [11] = assay: Effect on total ATP level in Friedreich's ataxia disease patient GM15850 cells at 5 uM after 48 hrs by bioluminescence assay relative to control; type: functional, Homo sapiens; summary of the method: as §2
Bos taurus [12] = species on record: Bos taurus; assay: Inhibition of NADH oxidase activity of bovine heart mitochondrial […] at 5 uM after 5 mins by spectrophotometric analysis relative to control; values are per cent of control
Homo sapiens [13] = species on record: Homo sapiens; assay: Antioxidant activity in Alzheimer's disease patient AG06849 cells assessed as suppression of diethyl maleate-induced ROS generation at 0.025 to 2.5 uM preincubated for 18 hrs prior to diethyl maleate-challenge measured after 1 hr by FACS flow cytometric analysis in presence of DCFH-DA; type: functional; summary of the method: as §1
[14] = Effect on total ATP level in Leber's optic atrophy disease patient GM10744 cells at 25 uM after 48 hrs by bioluminescence assay relative to control; type: functional, Homo sapiens; summary of the method: as §2
GM15850 [15] = assay: Effect on total ATP level in Friedreich's ataxia disease patient GM15850 cells at 25 uM after 48 hrs by bioluminescence assay relative to control; type: functional, Homo sapiens; summary of the method: as §2
Bos taurus [16] = species on record: Bos taurus; assay: Inhibition of NADH oxidase activity of bovine heart mitochondrial […] at 10 uM after 5 mins by spectrophotometric analysis relative to control; values are per cent of control
Bos taurus [17] = species on record: Bos taurus; assay: Inhibition of NADH-ubiquinone oxidoreductase in bovine heart mitochondria after 5 mins by spectrophotometric analysis relative to control
Summary of the method: (§4)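 Bovine heart submitochondrial particles, 12 µg, incubated 5 min at 39 °C with compound in 50 mM phosphate pH 7.4, 0.25 M sucrose, 1 mM MgCl₂, 2 mM KCN, plus antimycin A. Reaction started with 50 µM NADH and 50 µM coenzyme Q₁; NADH loss read at 340 nm. K_I derived. Mean of three experiments in triplicate.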

GM15850 [18] = assay: Effect on total ATP level in Friedreich's ataxia disease patient GM15850 cells at 10 uM after 48 hrs by bioluminescence assay relative to control; type: functional, Homo sapiens; summary of the method: as §2
GM15850 [19] = assay: Effect on total ATP level in Friedreich's ataxia disease patient GM15850 cells after 48 hrs by bioluminescence assay; type: functional; settings: Homo sapiens; summary of the method: as §2
CCRF-CEM [20] = assay: Cytoprotective activity against diethyl maleate-induced oxidative stress in human CCRF-CEM cells assessed as cell viability at 0.5 uM preincubated for 15 hrs prior to diethyl maleate-challenge measured after 6 hrs by hemocytometer-based assay; type: functional; summary of the method: as §3
Homo sapiens [21] = species on record: Homo sapiens; assay: Cytoprotective activity against diethyl maleate-induced oxidative stress in Leber's optic atrophy disease patient GM10744 cells assessed as cell viability at 0.5 uM preincubated for 15 hrs prior to diethyl maleate-challenge measured after 6 hrs by hemocytometer-based assay; type: functional; summary of the method: as §3
Homo sapiens [22] = species on record: Homo sapiens; assay: Cytoprotective activity against diethyl maleate-induced oxidative stress in Alzheimer's disease patient AG06849 cells assessed as cell viability at 0.5 uM preincubated for 15 hrs prior to diethyl maleate-challenge measured after 6 hrs by hemocytometer-based assay; type: functional; summary of the method: as §3
CCRF-CEM [23] = assay: Antioxidant activity in human CCRF-CEM cells assessed as suppression of diethyl maleate-induced ROS generation preincubated for 18 hrs prior to diethyl maleate-challenge measured after 1 hr by FACS flow cytometric analysis in presence of DCFH-DA; type: functional, cell-based; summary of the method: as §1
Homo sapiens [24] = species on record: Homo sapiens; assay: Cytoprotective activity against diethyl maleate-induced oxidative stress in Leigh's syndrome patient GM13740 cells assessed as cell viability at 0.5 uM preincubated for 15 hrs prior to diethyl maleate-challenge measured after 6 hrs by hemocytometer-based assay; type: functional; summary of the method: as §3
Homo sapiens [25] = species on record: Homo sapiens; assay: Cytoprotective activity against diethyl maleate-induced oxidative stress in Leigh's syndrome patient GM13740 cells assessed as cell viability at 2.5 uM preincubated for 15 hrs prior to diethyl maleate-challenge measured after 6 hrs by hemocytometer-based assay; type: functional; summary of the method: as §3
[26] = Effect on total ATP level in CoQ10-deficient human GM17932 cells at 5 uM after 48 hrs by bioluminescence assay relative to control; type: functional; summary of the method: as §2
Homo sapiens [27] = species on record: Homo sapiens; assay: Cytoprotective activity against diethyl maleate-induced oxidative stress in Leber's optic atrophy disease patient GM10744 cells assessed as cell viability at 2.5 uM preincubated for 15 hrs prior to diethyl maleate-challenge measured after 6 hrs by hemocytometer-based assay; type: functional; summary of the method: as §3
GM15850 [28] = assay: Cytoprotective activity against diethyl maleate-induced oxidative stress in Friedreich's ataxia disease patient GM15850 cells assessed as cell viability at 2.5 uM preincubated for 15 hrs prior to diethyl maleate-challenge measured after 6 hrs by hemocytometer-based assay; type: functional; settings: Homo sapiens; summary of the method: as §3
[29] = Inhibition of NADH-ubiquinone oxidoreductase in bovine heart mitochondria after 5 mins by spectrophotometric analysis; parameters: species or system Bos taurus; summary of the method: as §4
Homo sapiens [30] = species on record: Homo sapiens; assay: Effect on total ATP level in Leber's optic atrophy disease patient GM10744 cells after 48 hrs by bioluminescence assay; type: functional; summary of the method: as §2
[31] = Effect on total ATP level in CoQ10-deficient human GM17932 cells at 10 uM after 48 hrs by bioluminescence assay relative to control; type: functional; summary of the method: as §2
CCRF-CEM [32] = assay: Cytoprotective activity against diethyl maleate-induced oxidative stress in human CCRF-CEM cells assessed as cell viability at 2.5 uM preincubated for 15 hrs prior to diethyl maleate-challenge measured after 6 hrs by hemocytometer-based assay; type: functional; summary of the method: as §3
Homo sapiens [33] = species on record: Homo sapiens; assay: Cytoprotective activity against diethyl maleate-induced oxidative stress in Parkinson's disease patient GM15010 cells assessed as cell viability at 0.5 uM preincubated for 15 hrs prior to diethyl maleate-challenge measured after 6 hrs by hemocytometer-based assay; type: functional; summary of the method: as §3
CCRF-CEM [34] = assay: Antioxidant activity in human CCRF-CEM cells assessed as suppression of diethyl maleate-induced ROS generation at 0.25 to 2.5 uM preincubated for 18 hrs prior to diethyl maleate-challenge measured after 1 hr by FACS flow cytometric analysis in presence of DCFH-DA; type: functional, cell-based; summary of the method: as §1
CCRF-CEM [35] = assay: Antioxidant activity in human CCRF-CEM cells assessed as suppression of diethyl maleate-induced ROS generation at 2.5 uM preincubated for 18 hrs prior to diethyl maleate-challenge measured after 1 hr by FACS flow cytometric analysis in presence of DCFH-DA; type: functional, cell-based; summary of the method: as §1
CCRF-CEM [36] = assay: Antioxidant activity in human CCRF-CEM cells assessed as suppression of diethyl maleate-induced ROS generation at 0.25 uM preincubated for 18 hrs prior to diethyl maleate-challenge measured after 1 hr by FACS flow cytometric analysis in presence of DCFH-DA; type: functional, cell-based; summary of the method: as §1

Structure (SMILES)	residual activity (Bos taurus [2]) [%]	Activity [5] [%]	Activity [6] [%]	Activity [7] [%]	Activity (GM15850 [9])	Activity (Homo sapiens [10])	Activity (GM15850 [11]) [%]	residual activity (Bos taurus [12]) [%]	Activity (Homo sapiens [13])	Activity [14] [%]	Activity (GM15850 [15]) [%]	residual activity (Bos taurus [16]) [%]	Imax (Bos taurus [17]) [%]	Activity (GM15850 [18]) [%]	Activity (CCRF-CEM [20])	Activity (CCRF-CEM [23])	Activity [26] [%]	IC50 [29] [µM]	Ki [29] [µM]	Activity [31] [%]	other results
COC1=C(OC)C(=O)C(CCCCCCCCCCO)=C(C)C1=O [IDEBENONE]	57.4	29.9	55.7	1.6	inactive	Active	73	19.3	Active	3	2.6	13.2	84	45.6	inactive	Dose-dependent effect	79.8	6	4	45.7	Activity (CCRF-CEM [1]): Active; Activity (Homo sapiens [3]): Dose-dependent effect; Activity (Homo sapiens [4]): Active; Activity (Homo sapiens [8]): Active; Activity (GM15850 [19]): Dose-dependent effect; Activity (Homo sapiens [21]): inactive; Activity (Homo sapiens [22]): inactive; Activity (Homo sapiens [24]): inactive; Activity (Homo sapiens [25]): Active; Activity (Homo sapiens [27]): Active; Activity (GM15850 [28]): Active; Activity (Homo sapiens [30]): Dose-dependent effect; Activity (CCRF-CEM [32]): Active; Activity (Homo sapiens [33]): inactive
CCCCCCCCCCc1nc(N(C)C)nc(C)c1O	35.4	75	95.6	72.4	Active	Active	83.3	17.7	Active	40.6	42.2	3.9	88	74.4	Active	Dose-dependent effect	105.2	2	1.4	97.1	Activity (Homo sapiens [21]): Active; Activity (Homo sapiens [22]): Active; Activity (Homo sapiens [24]): Active; Activity (CCRF-CEM [34]): Active; Activity (Homo sapiens [33]): Active
CCCCCCCCCCCCCCCCc1nc(N(C)C)nc(C)c1O	96.2	95.6	102.7	95	Active	Active	95.3	88.6	Active	83.4	74.7	76.9	84	90.3	Active	Dose-dependent effect	108.2	198	141	103	Activity (Homo sapiens [21]): Active; Activity (Homo sapiens [22]): Active; Activity (Homo sapiens [24]): Active; Activity (CCRF-CEM [34]): Active; Activity (Homo sapiens [33]): Active
Cc1nc(N(C)C)nc(CCCCCCCCCCO)c1O	50	45.6	75.5	46.4		Active	77.2	22	Active	20.7	27.7	15	85	46.3		Dose-dependent effect	98.8	1	0.7	86.1	Activity (CCRF-CEM [35]): Active; Activity (CCRF-CEM [36]): Active
CCCCCCCCCCC1=C(C)C(=O)C(OC)=C(OC)C1=O [DECYLUBIQUINONE]	93	63.4	75.1	71.1	Active	Active	92.8	82.4	Active	47	62.7	61.5		76.4	Active	Dose-dependent effect	100	> 200	> 200	86.2	Activity (CCRF-CEM [35]): Active; Activity (Homo sapiens [21]): Active; Activity (Homo sapiens [22]): Active; Activity (Homo sapiens [24]): Active; Activity (CCRF-CEM [36]): Active; Activity (Homo sapiens [33]): Active

Source: ChEMBL document CHEMBL2396633, “Effects of cytoprotective antioxidants on lymphocytes from representative mitochondrial neurodegenerative diseases” (Bioorg Med Chem, 2013)
